In ChEMBL document CHEMBL1255506, “Discovery of quinolines as selective glucocorticoid receptor agonists” (Bioorg Med Chem Lett, 2010):

How the values were obtained:
Glucocorticoid receptor [1] = molecular target: T1, Glucocorticoid receptor (Homo sapiens, UniProt P04150); assay: Binding affinity to human recombinant glucocorticoid receptor expressed in baculovirus infected Sf9 cells
T1 sequence (P04150 whole entry): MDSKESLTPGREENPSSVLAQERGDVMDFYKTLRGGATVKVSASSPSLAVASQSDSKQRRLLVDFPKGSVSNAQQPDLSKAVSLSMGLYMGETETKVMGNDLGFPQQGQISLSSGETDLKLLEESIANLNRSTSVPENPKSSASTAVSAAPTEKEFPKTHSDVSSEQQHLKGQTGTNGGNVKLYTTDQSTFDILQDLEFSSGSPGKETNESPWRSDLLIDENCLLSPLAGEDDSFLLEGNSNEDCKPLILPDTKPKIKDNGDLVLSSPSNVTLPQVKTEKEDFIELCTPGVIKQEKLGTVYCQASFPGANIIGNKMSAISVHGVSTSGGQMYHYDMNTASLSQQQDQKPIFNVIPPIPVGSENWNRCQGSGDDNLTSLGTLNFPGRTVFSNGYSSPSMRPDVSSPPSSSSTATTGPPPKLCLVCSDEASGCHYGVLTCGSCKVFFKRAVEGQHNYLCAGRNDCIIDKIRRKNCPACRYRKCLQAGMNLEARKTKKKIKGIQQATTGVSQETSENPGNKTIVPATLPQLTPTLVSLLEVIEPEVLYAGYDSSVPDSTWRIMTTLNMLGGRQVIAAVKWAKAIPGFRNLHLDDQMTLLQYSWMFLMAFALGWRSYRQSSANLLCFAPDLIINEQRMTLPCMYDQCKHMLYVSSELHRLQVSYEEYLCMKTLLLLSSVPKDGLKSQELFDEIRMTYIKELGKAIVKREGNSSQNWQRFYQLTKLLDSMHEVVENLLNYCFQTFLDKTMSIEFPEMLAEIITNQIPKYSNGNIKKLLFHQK

Progesterone receptor = molecular target: T2, Progesterone receptor (Homo sapiens, UniProt P06401); assay: Binding affinity to human recombinant progesterone receptor expressed in baculovirus infected Sf9 cells
T2 sequence (P06401 whole entry): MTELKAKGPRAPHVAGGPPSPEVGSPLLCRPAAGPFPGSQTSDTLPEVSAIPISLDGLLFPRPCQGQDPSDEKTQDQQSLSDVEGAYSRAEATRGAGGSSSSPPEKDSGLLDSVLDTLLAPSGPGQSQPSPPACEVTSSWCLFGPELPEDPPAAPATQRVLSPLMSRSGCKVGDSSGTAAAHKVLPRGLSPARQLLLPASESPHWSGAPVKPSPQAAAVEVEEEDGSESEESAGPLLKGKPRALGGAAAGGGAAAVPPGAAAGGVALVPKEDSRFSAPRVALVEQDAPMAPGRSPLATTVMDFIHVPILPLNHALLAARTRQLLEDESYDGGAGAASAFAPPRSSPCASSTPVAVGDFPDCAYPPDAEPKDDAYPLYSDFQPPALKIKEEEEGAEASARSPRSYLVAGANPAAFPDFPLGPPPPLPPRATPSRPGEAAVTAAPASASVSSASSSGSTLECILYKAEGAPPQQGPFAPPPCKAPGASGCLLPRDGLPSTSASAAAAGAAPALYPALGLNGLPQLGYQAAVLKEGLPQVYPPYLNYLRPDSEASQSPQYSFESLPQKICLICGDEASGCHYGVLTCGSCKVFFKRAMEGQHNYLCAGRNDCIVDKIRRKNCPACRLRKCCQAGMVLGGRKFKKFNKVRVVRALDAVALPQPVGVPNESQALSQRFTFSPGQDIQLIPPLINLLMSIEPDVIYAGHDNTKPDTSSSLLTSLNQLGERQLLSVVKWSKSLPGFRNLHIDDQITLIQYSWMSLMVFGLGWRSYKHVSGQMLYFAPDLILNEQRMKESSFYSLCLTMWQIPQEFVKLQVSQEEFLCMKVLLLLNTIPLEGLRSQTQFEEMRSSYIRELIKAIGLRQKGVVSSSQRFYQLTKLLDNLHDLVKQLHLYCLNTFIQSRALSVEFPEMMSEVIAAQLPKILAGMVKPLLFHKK
How it was run: (§1)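 Extracts of Sf9 cells infected with recombinant baculovirus encoding the human receptor served as receptor source for competitive binding. Run in duplicate; pIC50 derived, value error stated as 0.2.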

[2] = molecular target: T3, Mineralocorticoid receptor (Homo sapiens, UniProt P08235); assay: Binding affinity to human recombinant mineralocorticoid receptor expressed in baculovirus infected Sf9 cells; how it was run: as §1
T3 sequence (P08235 whole entry): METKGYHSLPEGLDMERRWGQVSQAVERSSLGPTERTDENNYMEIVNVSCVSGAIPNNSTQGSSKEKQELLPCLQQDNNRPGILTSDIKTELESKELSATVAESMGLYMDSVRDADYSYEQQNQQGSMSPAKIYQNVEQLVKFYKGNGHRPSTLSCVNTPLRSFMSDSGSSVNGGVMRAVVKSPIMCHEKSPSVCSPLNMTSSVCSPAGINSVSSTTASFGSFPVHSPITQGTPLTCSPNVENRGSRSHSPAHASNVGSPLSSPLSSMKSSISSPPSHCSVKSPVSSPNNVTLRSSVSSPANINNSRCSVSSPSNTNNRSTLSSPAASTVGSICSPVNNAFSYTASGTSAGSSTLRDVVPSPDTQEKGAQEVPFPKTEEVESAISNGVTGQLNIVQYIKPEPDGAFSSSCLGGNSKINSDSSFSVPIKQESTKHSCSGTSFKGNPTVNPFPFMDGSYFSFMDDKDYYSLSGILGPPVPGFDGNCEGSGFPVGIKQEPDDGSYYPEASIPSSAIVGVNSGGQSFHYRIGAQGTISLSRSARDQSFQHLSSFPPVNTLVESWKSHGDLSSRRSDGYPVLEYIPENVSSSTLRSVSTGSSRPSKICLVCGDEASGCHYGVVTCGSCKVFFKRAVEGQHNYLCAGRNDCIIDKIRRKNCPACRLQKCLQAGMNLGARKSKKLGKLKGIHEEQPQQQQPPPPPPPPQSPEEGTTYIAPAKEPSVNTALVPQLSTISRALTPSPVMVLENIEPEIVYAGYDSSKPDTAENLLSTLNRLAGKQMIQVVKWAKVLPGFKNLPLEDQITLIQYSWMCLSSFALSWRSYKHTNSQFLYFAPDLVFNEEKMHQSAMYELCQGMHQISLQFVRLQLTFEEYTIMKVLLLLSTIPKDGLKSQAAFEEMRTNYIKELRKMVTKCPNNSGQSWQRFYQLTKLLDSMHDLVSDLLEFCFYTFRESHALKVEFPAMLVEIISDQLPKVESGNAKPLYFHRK

Androgen receptor = molecular target: T4, Androgen receptor (Homo sapiens, UniProt P10275); assay: Binding affinity to human recombinant androgen receptor expressed in baculovirus infected Sf9 cells
T4 sequence (P10275 whole entry): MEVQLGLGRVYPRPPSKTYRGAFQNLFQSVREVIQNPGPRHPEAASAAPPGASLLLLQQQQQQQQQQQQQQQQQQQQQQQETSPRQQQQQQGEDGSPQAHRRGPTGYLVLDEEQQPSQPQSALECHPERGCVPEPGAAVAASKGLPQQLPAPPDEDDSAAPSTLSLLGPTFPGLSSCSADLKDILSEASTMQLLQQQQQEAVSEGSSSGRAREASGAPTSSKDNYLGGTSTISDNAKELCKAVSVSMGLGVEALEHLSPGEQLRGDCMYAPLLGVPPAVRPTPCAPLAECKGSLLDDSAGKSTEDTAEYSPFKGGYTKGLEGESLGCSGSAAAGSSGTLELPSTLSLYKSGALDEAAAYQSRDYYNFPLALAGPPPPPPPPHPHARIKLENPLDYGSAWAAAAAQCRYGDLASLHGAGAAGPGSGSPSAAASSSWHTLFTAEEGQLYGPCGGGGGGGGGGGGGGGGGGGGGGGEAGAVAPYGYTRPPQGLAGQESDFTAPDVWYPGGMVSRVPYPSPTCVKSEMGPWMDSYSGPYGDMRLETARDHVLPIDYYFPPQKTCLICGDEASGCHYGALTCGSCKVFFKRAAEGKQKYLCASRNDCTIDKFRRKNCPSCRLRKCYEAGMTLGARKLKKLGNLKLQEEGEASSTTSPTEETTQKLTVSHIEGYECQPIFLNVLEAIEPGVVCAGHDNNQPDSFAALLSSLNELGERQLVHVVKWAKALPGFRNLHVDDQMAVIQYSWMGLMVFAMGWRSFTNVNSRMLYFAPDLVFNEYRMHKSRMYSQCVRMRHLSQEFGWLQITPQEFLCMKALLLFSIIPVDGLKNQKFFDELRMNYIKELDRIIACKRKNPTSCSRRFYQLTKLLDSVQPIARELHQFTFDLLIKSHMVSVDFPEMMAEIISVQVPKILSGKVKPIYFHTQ

Glucocorticoid receptor [3] = molecular target: T1, Glucocorticoid receptor; assay: Transrepression activity at glucocorticoid receptor-mediated antiinflammatory activity in human THP1 cells assessed as inhibition of LPS-induced IL-8 production; format: cell-based, THP-1
Glucocorticoid receptor [4] = molecular target: T1, Glucocorticoid receptor; assay: Transrepression activity at glucocorticoid receptor-mediated antiinflammatory activity in human HeLa cells assessed as inhibition of TPA-induced collagenase promoter activity by luciferase reporter gene assay; format: cell-based
Glucocorticoid receptor [5] = molecular target: T1, Glucocorticoid receptor; assay: Transactivation activity at glucocorticoid receptor in human HeLa cells assessed as induction of MMTV promoter activity by luciferase reporter gene assay; format: cell-based

| IC50 (Glucocorticoid receptor [1]) [nM] | IC50 (Progesterone receptor) [nM] | IC50 [2] [nM] | IC50 (Androgen receptor) [nM] | IC50 (Glucocorticoid receptor [3]) [nM] | IC50 (Glucocorticoid receptor [4]) [nM] | EC50 (Glucocorticoid receptor [5]) [nM] | Structure (SMILES) |
| --- | --- | --- | --- | --- | --- | --- | --- |
| – | – | 79.4 | 631 | – | – | – | Cc1noc(=O)c2ccc(NC(=O)C(O)(CC(C)(C)c3cccc4c3OCC4)C(F)(F)F)cc12 (stereo not drawn) |
| 0.631 | > 1000 | > 1000 | > 1000 | 25.1 | 2 | 25.1 | COc1ccc(F)cc1C(C)(C)CC(O)(CNc1cccc2nc(C)ccc12)C(F)(F)F (stereo not drawn) |
| > 1000 | > 1000 | > 1000 | > 1000 | – | – | – | COc1ccc(F)cc1C(C)(C)CC(O)(CNc1cccc2ccccc12)C(F)(F)F (stereo not drawn) |
| 1 | 12.6 | 7.94 | 501 | – | – | – | COc1ccc(F)cc1C(C)(C)CC(O)(C(=O)Nc1ccc2c(=O)onc(C)c2c1)C(F)(F)F (stereo not drawn) |
| 3.16 | 7.94 | 1.26 | 158 | 50.1 | 10 | 25.1 | Cc1noc(=O)c2ccc(NC(=O)C(O)(CC(C)(C)c3cc(F)ccc3O)C(F)(F)F)cc12 (stereo not drawn) |
| 10 | 15.8 | > 1000 | > 1000 | – | – | – | COc1ccc(F)cc1C(C)(C)CC(O)(CNc1ccc2c(=O)onc(C)c2c1)C(F)(F)F (stereo not drawn) |

The remaining lines, values behind:

| Structure (SMILES) | IC50 (Glucocorticoid receptor [1]) [nM] | IC50 (Progesterone receptor) [nM] | IC50 [2] [nM] | IC50 (Androgen receptor) [nM] | IC50 (Glucocorticoid receptor [3]) [nM] | IC50 (Glucocorticoid receptor [4]) [nM] | EC50 (Glucocorticoid receptor [5]) [nM] |
| --- | --- | --- | --- | --- | --- | --- | --- |
| COc1ccc(F)cc1C(C)(C)CC(O)(CNc1cccc2ncccc12)C(F)(F)F (stereo not drawn) | 20 | 1000 | > 1000 | > 1000 | 25.1 | – | – |
| CC(C)(CC(O)(CNc1cccc2ncccc12)C(F)(F)F)c1cc(F)ccc1O (stereo not drawn) | 1 | > 1000 | > 1000 | > 1000 | 20 | 6.31 | 79.4 |
| CC(C)(CC(O)(CNc1cccc2ccccc12)C(F)(F)F)c1cc(F)ccc1O (stereo not drawn) | 15.8 | > 1000 | > 1000 | > 1000 | > 1000 | – | – |
| Cc1ccc2c(NCC(O)(CC(C)(C)c3cc(F)ccc3O)C(F)(F)F)cccc2n1 (stereo not drawn) | 6.31 | > 1000 | > 1000 | > 1000 | 5.01 | 3.16 | 12.6 |
| C[C@@H]1C[C@H]2[C@@H]3CCC4=CC(=O)C=C[C@]4(C)[C@@]3(F)[C@@H](O)C[C@]2(C)[C@@]1(O)C(=O)CO [DEXAMETHASONE] | – | > 1000 | – | – | – | – | – |
